From ChEMBL document CHEMBL4732017, “Discovery, affinity maturation and multimerization of small molecule ligands against human tyrosinase and tyrosinase-related protein 1” (RSC Med Chem, 2021)
Values belong to the compound of their own block, whether it stands above or below them. Activity calls are given as the source filed them. No cut-off for these calls is given here.

Legend:
[1] = molecular target: 5,6-dihydroxyindole-2-carboxylic acid oxidase (Homo sapiens) (UniProt P17643); test: Binding affinity to human tyrosinase related protein 1 up to 10 uM by fluorescence polarization analysis; conditions: dose microM <=10
Chain of 5,6-dihydroxyindole-2-carboxylic acid oxidase (Homo sapiens) (P17643 whole entry, the tested form may be a part): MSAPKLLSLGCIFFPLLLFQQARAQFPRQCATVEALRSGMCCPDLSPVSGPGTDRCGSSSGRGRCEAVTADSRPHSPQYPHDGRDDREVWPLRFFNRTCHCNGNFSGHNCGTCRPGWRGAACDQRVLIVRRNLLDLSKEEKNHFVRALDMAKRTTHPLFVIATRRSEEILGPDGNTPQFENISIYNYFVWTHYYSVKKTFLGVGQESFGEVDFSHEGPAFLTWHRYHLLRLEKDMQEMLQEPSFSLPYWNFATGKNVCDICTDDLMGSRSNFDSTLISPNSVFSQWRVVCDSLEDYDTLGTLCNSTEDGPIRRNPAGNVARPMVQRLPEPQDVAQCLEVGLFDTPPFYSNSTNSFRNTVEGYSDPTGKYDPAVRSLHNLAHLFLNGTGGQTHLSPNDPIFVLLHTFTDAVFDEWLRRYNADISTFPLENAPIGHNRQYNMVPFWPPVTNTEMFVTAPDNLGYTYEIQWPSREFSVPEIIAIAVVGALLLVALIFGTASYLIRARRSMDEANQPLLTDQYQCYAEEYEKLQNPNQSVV
Procedure, shortened: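 hTYRP1 intramelanosomal domain (residues 25–471) is serially diluted 1:1 and incubated with 50 nM fluorescein-conjugated ligand in PBS pH 7.4. Fluorescence anisotropy is read in triplicate and anisotropy values are fitted against protein concentration.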

[2] = molecular target: 5,6-dihydroxyindole-2-carboxylic acid oxidase (Homo sapiens) (UniProt P17643); test: Binding affinity to human tyrosinase related protein 1 up to 100 uM by ELISA; conditions: dose microM <=100
Procedure, shortened: (§1)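 Wells are coated overnight at 4 °C with 100 nM hTYR or hTYRP1 in PBS and blocked with 4% milk-PBS for 30–45 min. A serial dilution of fluorescein-ligand conjugate is added for 45 min in the dark. Detection uses 200 nM anti-fluorescein IgG, then protein A-HRP (1:1000), each for 45 min with washes between. Absorbance is read at 450 and 620 nm, and values are fitted.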

[3] = molecular target: 5,6-dihydroxyindole-2-carboxylic acid oxidase (Homo sapiens) (UniProt P17643); test: Binding affinity to human tyrosinase related protein 1 expressed in mouse B16F10 cells at 10 uM by fluorophore based flow cytometry assay; conditions: B16-F10
[4] = molecular target: T1, Tyrosinase (Homo sapiens) (UniProt P14679); test: Binding affinity to human tyrosinase up to 100 uM by ELISA; conditions: dose microM <=100; procedure, shortened: as §1
T1 sequence (whole entry): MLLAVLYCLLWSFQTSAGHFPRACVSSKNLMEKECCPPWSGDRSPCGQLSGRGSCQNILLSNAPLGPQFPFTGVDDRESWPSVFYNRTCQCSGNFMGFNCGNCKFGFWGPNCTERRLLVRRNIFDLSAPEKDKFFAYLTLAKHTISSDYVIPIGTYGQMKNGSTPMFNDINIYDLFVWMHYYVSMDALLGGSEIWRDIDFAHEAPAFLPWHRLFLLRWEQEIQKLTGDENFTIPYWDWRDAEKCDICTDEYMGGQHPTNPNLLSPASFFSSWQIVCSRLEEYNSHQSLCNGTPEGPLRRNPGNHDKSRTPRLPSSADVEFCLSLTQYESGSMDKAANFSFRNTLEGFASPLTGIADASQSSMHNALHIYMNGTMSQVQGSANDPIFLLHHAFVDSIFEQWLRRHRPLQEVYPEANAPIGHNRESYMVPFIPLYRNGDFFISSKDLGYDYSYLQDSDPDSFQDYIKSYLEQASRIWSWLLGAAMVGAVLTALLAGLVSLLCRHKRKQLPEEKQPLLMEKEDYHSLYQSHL

[5] = molecular target: T1, Tyrosinase (Homo sapiens); test: Binding affinity to human tyrosinase expressed in mouse B16F10 cells at 10 uM by fluorophore based flow cytometry assay; conditions: B16-F10
[6] = molecular target: T1, Tyrosinase (Homo sapiens); test: Binding affinity to human tyrosinase at 50 uM at pH 6.8 by enzymatic assay
Procedure, shortened: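 Human tyrosinase intramelanosomal domain (residues 19–456), 200 nM, with 1 mM L-DOPA and 4 mM MBTH in PBS pH 6.8 with 1% DMSO at 25 °C. Dopaquinone-MBTH absorbance at 490–510 nm is recorded over 10 min, in duplicate, and the OD–time slope is taken by linear regression. Single-point tests use a fixed 50 µM inhibitor. IC50 comes from fitting the slope against inhibitor concentration.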

Activity [1]: Active
Compound: CN(C)c1ccc(CC(=O)N[C@@H](CCC(=O)NCCCCC(NC(=S)Nc2cccc3c2C(=O)OC32c3ccc(O)cc3Oc3cc(O)ccc32)C(=O)O)C(=O)NCc2ccccc2N2CCCC2)cc1 (stereo not given in full)

Activity [6]: Active
Compound: CN(C)c1ccc(CC(=O)N[C@@H](CCC(N)=O)C(=O)NCc2ccccc2N2CCCC2)cc1

Activity [6]: Active
Compound: CN(C)c1ccc(CC(=O)N[C@H](CCC(N)=O)C(=O)NCc2cccc(N3CCOCC3)c2)cc1

Activity [6]: Active
Compound: CN(C)c1ccc(CC(=O)N[C@@H](CCC(N)=O)C(=O)NCc2cccc(N3CCOCC3)c2)cc1

Activity [1]: Active
Compound: CN(C)c1ccc(CC(=O)N[C@H](CCC(=O)NCCCCC(NC(=S)Nc2cccc3c2C(=O)OC32c3ccc(O)cc3Oc3cc(O)ccc32)C(=O)O)C(=O)NCc2ccccc2N2CCCC2)cc1 (stereo not given in full)

Second part, the compound before the results:

Compound: N=C(N)NCCC[C@@H](NC(=O)[C@@H](CC(=O)O)NC(=O)[C@H](CCCCNC(=O)[C@H](CCCCNC(=O)CCCCCNC(=O)CCCCn1cc(CCCC(=O)Nc2nc(-c3ccc(O)cc3O)cs2)nn1)NC(=O)CCCCCNC(=O)CCCCn1cc(CCCC(=O)Nc2nc(-c3ccc(O)cc3O)cs2)nn1)NC(=O)[C@H](CCCCNC(=O)CCCCCNC(=O)CCCCn1cc(CCCC(=O)Nc2nc(-c3ccc(O)cc3O)cs2)nn1)NC(=O)CCCCCNC(=O)CCCCn1cc(CCCC(=O)Nc2nc(-c3ccc(O)cc3O)cs2)nn1)C(=O)N[C@H](CC(=O)O)C(=O)NCCCCCC(=O)N[C@@H](CSC1CC(=O)N(c2ccc3c(c2)C(=O)OC32c3ccc(O)cc3Oc3cc(O)ccc32)C1=O)C(=O)O (stereo not given in full)
Activity [2]: Active
Activity [3]: Active
Activity [4]: Active
Activity [5]: Active

Compound: N=C(N)NCCC[C@@H](NC(=O)[C@@H](CC(=O)O)NC(=O)[C@H](CCCCNC(=O)CCCCCNC(=O)CCCCn1cc(CCCC(=O)Nc2nc(-c3ccc(O)cc3O)cs2)nn1)NC(=O)CCCCCNC(=O)CCCCn1cc(CCCC(=O)Nc2nc(-c3ccc(O)cc3O)cs2)nn1)C(=O)N[C@H](CC(=O)O)C(=O)NCCCCCC(=O)NC(CSC1CC(=O)N(c2ccc3c(c2)C(=O)OC32c3ccc(O)cc3Oc3cc(O)ccc32)C1=O)C(=O)O (single isomer, unassigned)
Activity [2]: Active
Activity [3]: Active
Activity [4]: Active
Activity [5]: Active

Compound: N=C(N)NCCC[C@@H](NC(=O)[C@@H](CC(=O)O)NC(=O)CCCCn1cc(CCCC(=O)Nc2nc(-c3ccc(O)cc3O)cs2)nn1)C(=O)N[C@H](CC(=O)O)C(=O)NCCCCCC(=O)NC(CSC1CC(=O)N(c2ccc3c(c2)C(=O)OC32c3ccc(O)cc3Oc3cc(O)ccc32)C1=O)C(=O)O (single isomer, unassigned)
Activity [2]: Active
Activity [3]: Active
Activity [4]: Active
Activity [5]: Active

Compound: CN(C)c1ccc(CC(=O)N[C@H](CCC(N)=O)C(=O)NCc2ccccc2N2CCCC2)cc1
Activity [6]: Active

Compound: CN(C)c1ccc(CC(=O)N[C@@H](CCC(N)=O)C(=O)N2CCCN(c3ccc(F)cc3)CC2)cc1
Activity [6]: Active

Compound: CN(C)c1ccc(CC(=O)N[C@H](CCC(N)=O)C(=O)N2CCCN(c3ccc(F)cc3)CC2)cc1
Activity [6]: Active
